Bioassay records from PubChem BioAssay.
G6PDH counter: counter-screen for G6PDH assay hits: L. mesenteroides G6PDH inhibition. Purified L. mesenteroides G6PDH, diaphorase/resazurin coupled fluorescence, 45 min. inhibition, % at 5 µM. actives 0.12% (n = 200,000). AID 1020
Diaphorase act: counter-screen for diaphorase-based assays: diaphorase activators and chemical reducers; Diaphorase/resazurin coupled assay, resorufin fluorescence, 16 min; stronger effect = higher value; 1 = vehicle wells, 0 = NADH-free wells; activation factor at 20 µM; actives 0.005% (n = 190,000); AID 1229;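 active = diaphorase activity raised at least twofold by the compound at 20 µM; inactive = activation factor below 2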
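test system = bacterial diaphorase enzyme (C. kluyveri) | quantity = enzyme 0.07 U/mL final | reagent = NADH substrate 0.114 mM plus resazurin dye 0.1 mM, final | incubation = 16 min enzyme reaction, ambient temperature | buffer or medium = HEPES pH 7.4 buffer with MgCl2 and Tween 20 | signal = fluorescence of resorufin, 544 nm excitation, 590 nm emission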
DTT redox prof: compounds producing H2O2 with reducing agent – biochemical, NIH compound library profiling, artefact control for MLSCN library redox annotation, primary screen; activation, % at 10 µM; actives 0.03% (n = 200,000); DTT-dependent redox cycling H2O2, phenol red/HRP absorbance; 100% = 100 µM peroxide control, 0% = buffer;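 active = activation of at least 50% relative to the plate's high and low controls in the primary single-dose screen; inactive = activation below 50%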;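 also: compound incubated with DTT at 0.8 mM final as the reducing agent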
L major viab: Leishmania major promastigote growth inhibition | Leishmania major promastigotes, resazurin fluorescence viability | inhibition, % at 10 µM | actives 9% (n = 200,000) | AID 1063;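 also: promastigotes grown with compound for 44 hours at 28 °C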
PfG6PD inh: PfG6PD (Plasmodium falciparum) enzyme inhibition. inhibition, % at 20 µM. AID 504690. actives 0.78% (n = 350,000). PfGluPho enzyme, NADPH resazurin-diaphorase fluorescence;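 active = inhibition reaching at least a set limit at 20 µM in the primary screen, cut at about 59% in these data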;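 also: 0% = DMSO wells with substrate and 100% = DMSO wells lacking glucose-6-phosphate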
Diaph inh CS: inhibits diaphorase or chemically oxidizes, flagging diaphorase assay artifacts; inhibition, % at 20 µM; actives 0.69% (n = 190,000); diaphorase resazurin-to-resorufin fluorescence, NADH, 16 min; bacterial (C. kluyveri) enzyme, not human;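 active = primary screen inhibition at 20 µM above a set limit, cut at about 50% in these data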;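 also: plate controls were DMSO with full reaction for no effect and wells lacking NADH for full effect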
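Assay system: diaphorase enzyme from Clostridium kluyveri. Quantity: enzyme working solution with 0.14 U/mL diaphorase. Schedule: reaction incubation of 16 min at room temperature. Technique: resorufin fluorescence, excitation 544 nm, emission 590 nm. Controls: No-NADH positive control and DMSO neutral control.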
An asterisk follows results filed as active; . = not tested or not shown. This is one part of a sample in which hits are shown more often than they occur. Rule as the data show it, unless noted: active = inhibition above about 50%; inactive = the rest.

SMILES	G6PDH counter	Diaphorase act	DTT redox prof	L major viab	PfG6PD inh	Diaph inh CS
CCOc1cccc(-c2nnc3n2N=C(c2cc(OC)ccc2OC)CS3)c1	12	0.5	0	66*	16	46
CCN1CCN(c2nc(NCCO)c3ccccc3n2)CC1	.	.	.	.	-6	.
CCOc1ccc(-c2c(C(=O)N/N=C/c3ccc(OC)cc3)nnn2-c2nonc2N)cc1	9	0.9	0	-6	-8	14
COc1cc2c(cc1OC)C(c1ccc(-c3ccc(Cl)c(Cl)c3)o1)=NCC2	15	0.9	1	71*	7	8
Cc1nccc(-c2cc(-c3ccc(Cl)cc3Cl)no2)n1	.	.	.	.	-12	.
Cc1ccccc1OCc1nnc(SCc2cc(=O)[nH]c3ccccc23)n1-c1ccccc1	-19	0.8	0	75*	-6	21
S=c1[nH]nc(-c2ccncc2)n1/N=C/C=C/c1ccccc1	.	.	.	.	26	.
Cc1ccc(-c2cc(C(F)F)nc(NCc3cccs3)n2)cc1	8	0.9	0	-6	0	7
CCOC(=O)c1sc(=S)n(-c2cc(F)ccc2F)c1N	4	0.9	0	-2	22	15
COc1ccc(C(=O)/C=C2/C(=O)Nc3ccccc32)cc1	.	.	.	.	16	.
C[C@]12c3[nH]c4ccccc4c3CCN1C(=O)C(CC(=O)NCCCn1ccnc1)C[C@@H]2C(=O)N1CCCCC1 (some centres undefined)	.	.	.	.	-1	.
C#CC[N+](C)(C)CCCCCCCCCCCC	7	0.9	0	100*	-12	6
C#CCOCCOCCOCCNc1nc(N2CCN(C(=O)CCCCCCCCCCNC(=O)[C@H]([C@@H](C)CC)n3cc(CCCCN=C(N)N)nn3)CC2)nc(N2CCN(C(=O)CCCCCCCCCCNC(=O)[C@H](CCCCN)n3cc(C)nn3)CC2)n1	.	.	.	.	72*	.
Cc1ccc(NC(=S)Nc2ccc3nc(-c4ccccn4)c(-c4ccccn4)nc3c2)cc1C	60*	0.3	1	72*	97*	75*
Brc1cccc(OCCN2CCCCC2)c1	0	0.8	0	96*	2	18
Cc1ccc2nc(Cl)c(C3CC(c4cccs4)=NN3S(C)(=O)=O)cc2c1 (centres undefined)	-1	0.9	0	84*	23	7
O=C(NC(=S)Nc1nc2c(s1)CCCC2)c1ccc(C(=O)c2ccccc2)cc1	-1	0.9	0	76*	-27	9
Cc1ccc(C(=O)N/N=C2\CCCc3ccccc32)c(C)c1	5	1.2	-1	16	0	-17
COc1ccc(-c2nnc3n2N=C(C)CS3)cc1	5	1	1	-4	-13	0
Cc1ccccc1-n1c(SCc2csc(Nc3ccccc3)n2)nnc1-c1cccnc1	-9	0.8	1	65*	13	24
O=C(N/N=C/c1ccc2c(c1)OCO2)c1ccc(COc2cccc3cccnc23)cc1	-1	0.9	-1	40	-13	10
O=C(NC(C(=O)c1ccccc1)n1ccc(=O)[nH]c1=O)c1ccccc1 (centres undefined)	4	0.9	1	9	7	13
Cc1nn(-c2ccccc2)c(N2CCCC2)c1/C=N/Nc1ccc(S(=O)(=O)Nc2ccccc2)cc1[N+](=O)[O-]	-3	1	2	97*	-3	4
Cc1nccn1CCOc1ccccc1Cl	.	.	.	.	-12	.
CCN(CC)CCCNc1oc(-c2cccc(Cl)c2)nc1C#N	14	1.1	2	101*	5	-7
SMILES	G6PDH counter	Diaphorase act	DTT redox prof	L major viab	PfG6PD inh	Diaph inh CS
CCC(C)NC(=O)c1cc(S(=O)(=O)N2CCCCC2)c[nH]1 (centres undefined)	.	.	.	.	-13	.
COC(=O)C1=C(C)N(C2CCCCC2)C(=O)/C1=C\c1cccs1	-2	0.8	0	27	-9	16
COc1ccc2c(c1)-c1nc(/N=C/c3ccc(O)cc3)sc1CC2	26	0.4	0	-3	21	56*
COc1cccc(C(=O)NC2CC3CCCC(C2)N3CC(=O)Nc2ccccc2)c1 (centres undefined)	11	0.4	0	50	39	58*
Cc1c(NC(=O)CC(=O)Nc2c(C)n(C)n(-c3ccccc3)c2=O)c(=O)n(-c2ccccc2)n1C	10	0.9	1	22	0	10
COc1ccc(C(=O)Cc2nnc(C)s2)cc1	6	1	-1	3	-1	4
COc1cccc(Oc2cn[nH]c2-c2ccc(O)cc2O)c1	-21	0.9	0	75*	51	10
O=C(Oc1ccc(/C=N/Nc2nc(N3CCCCC3)nc(N3CCCCC3)n2)cc1)c1ccco1	13	.	9	48	-9	.
CCN1/C(=C/c2ccc3cc(C)cc(C)c3[n+]2CC)Sc2cc(C)ccc21	-2	1.4	1	100*	43	-40
Cc1ccc(NC(=S)N/N=C/c2ccc([N+](=O)[O-])s2)cc1	0	0.8	2	89*	13	20
O=c1[nH]ncc(N2CCN(C(c3ccccc3)c3ccccc3)CC2)c1Cl	12	0.7	0	93*	-30	28
O=S(=O)(N/N=C\c1ccccc1O)c1ccc(Cl)cc1	.	.	.	.	-6	.
COc1ccc(C(c2nnnn2Cc2ccc(F)cc2)N2CCN(c3ccccc3)CC2)cc1 (centres undefined)	10	0.9	3	74*	4	14
CCOc1ccccc1Nc1cc(C)c2cccc(C)c2n1	.	.	.	.	9	.
CCN(CC)S(=O)(=O)c1ccc(Oc2ccccc2)cc1	-2	0.8	0	99*	-2	16
CC(=O)NCCCNS(=O)(=O)c1ccc(C)cc1	0	0.3	0	-3	5	67*
CCN1CCN(c2nc(-c3ccccc3)nc3ccccc23)CC1	-1	1	0	16	-4	-3
CC(C)(C)c1cc(CCC(=O)NNC(=S)NC(=O)c2ccccc2)cc(C(C)(C)C)c1O	-6	1	0	97*	5	3
Cc1ccc(CNC(=O)C2CCN(S(=O)(=O)c3c(C)noc3C)CC2)cc1	3	0.9	0	99*	3	10
CCOc1ccc(C(c2nnnn2Cc2ccccc2)N2CCN(C(=O)c3ccco3)CC2)cc1 (centres undefined)	.	.	2	23	-4	.
Cc1ccc(-n2cc(CN3CCC(CO)(Cc4cccc(C(F)(F)F)c4)CC3)cn2)cc1	7	1	-1	99*	14	3
Cc1nc(N/C(N)=N/S(=O)(=O)c2ccccc2)nc2ccccc12	.	.	.	.	-2	.
CCN1C(=O)c2cccc3c(S(=O)(=O)NCCCN4CCOCC4)ccc1c23	9	0.9	-1	78*	-9	6
COc1ccccc1NC(=S)NC1CCCCCC1	15	0.9	0	48	-2	12
S=c1[nH]nc(-c2ccco2)n1/N=C/C=C/c1ccco1	2	0.4	0	8	27	64*
